According to publication PMC3286832 (Nature Communications, 2011):

Experiments:
[1] = tested on: hDNMT3A K47 methylation in 293T cells; test: Methylation in 293T cells; assay type: cell-based, human; settings: coexpression in 293T cells, metabolic labelling with 3H-Met or western blot
How it was run: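 GLP stable knockdown 293T cells expressed Myc-hDNMT3A (WT or K47R), with or without Flag-GLP or G9a, for 36 h. Cells were starved 30 min in methionine-free medium with cycloheximide (100 μg ml−1) and chloramphenicol (40 μg ml−1), then labelled 4 h with 10 μCi ml−1 L-[methyl-3H]methionine. Myc-hDNMT3A was immunoprecipitated with anti-Myc, washed with 600 mM NaCl IPH buffer, and detected by autoradiography.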

[2] = tested on: MPP8–GLP interaction in 293T cells; test: Co-immunoprecipitation of MPP8 and GLP in 293T cells; assay type: cell-based, human
How it was run: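 293T cells (parental, or MPP8 stable knockdown for the chromodomain W80A mutant) were cotransfected with Flag-MPP8 and HA-GLP (WT, K199R, K205R or K209R) for 48 h. Lysates were immunoprecipitated with 1 μg anti-HA or anti-Flag on protein-G agarose, washed with IPH containing 300 or 600 mM NaCl, and analysed by western blot. Input was 5%.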

Molecule	methylation of hDNMT3A in cells [1]	MPP8–GLP interaction in cells [2]
GLP: G9a-like protein, wild-type (protein, left off: HA, end not stated, kept) MAAADAEAVPARGEPQQDCCVKTELLGEETPMAADEGSAEKQAGEAHMAADGETNGSCENSDASSHANAAKHTQDSARVNPQDGTNTLTRIAENGVSERDSEAAKQNHVTADDFVQTSVIGSNGYILNKPALQAQPLRTTSTLASSLPGHAAKTLPGGAGKGRTPSAFPQTPAAPPATLGEGSADTEDRKLPAPGADVKVHRARKTMPKSVVGLHAASKDPREVREARDHKEPKEEINKNISDFGRQQLLPPFPSLHQSLPQNQCYMATTKSQTACLPFVLAAAVSRKKKRRMGTYSLVPKKKTKVLKQRTVIEMFKSITHSTVGSKGEKDLGASSLHVNGESLEMDSDEDDSEELEEDDGHGAEQAAAFPTEDSRTSKESMSEADRAQKMDGESEEEQESVDTGEEEEGGDESDLSSESSIKKKFLKRKGKTDSPWIKPARKRRRRSRKKPSGALGSESYKSSAGSAEQTAPGDSTGYMEVSLDSLDLRVKGILSSQAEGLANGPDVLETDGLQEVPLCSCRMETPKSREITTLANNQCMATESVDHELGRCTNSVVKYELMRPSNKAPLLVLCEDHRGRMVKHQCCPGCGYFCTAGNFMECQPESSISHRFHKDCASRVNNASYCPHCGEESSKAKEVTIAKADTTSTVTPVPGQEKGSALEGRADTTTGSAAGPPLSEDDKLQGAASHVPEGFDPTGPAGLGRPTPGLSQGPGKETLESALIALDSEKPKKLRFHPKQLYFSARQGELQKVLLMLVDGIDPNFKMEHQNKRSPLHAAAEAGHVDICHMLVQAGANIDTCSEDQRTPLMEAAENNHLEAVKYLIKAGALVDPKDAEGSTCLHLAAKKGHYEVVQYLLSNGQMDVNCQDDGGWTPMIWATEYKHVDLVKLLLSKGSDINIRDNEENICLHWAAFSGCVDIAEILLAAKCDLHAVNIHGDSPLHIAARENRYDCVVLFLSRDSDVTLKNKEGETPLQCASLNSQVWSALQMSKALQDSAPDRPSPVERIVSRDIARGYERIPIPCVNAVDSEPCPSNYKYVSQNCVTSPMNIDRNITHLQYCVCIDDCSSSNCMCGQLSMRCWYDKDGRLLPEFNMAEPPLIFECNHACSCWRNCRNRVVQNGLRARLQLYRTRDMGWGVRSLQDIPPGTFVCEYVGELISDSEADVREEDSYLFDLDNKDGEVYCIDARFYGNVSRFINHHCEPNLVPVRVFMAHQDLRFPRIAFFSTRLIEAGEQLGFDYGERFWDIKGKLFSCRCGSPKCRHSSAALAQRQASAAQEAQEDGLPDTSSAAAADPL	markedly increased	
GLP K199R: HA–GLP K199R mutant (protein, left off: HA, end not stated, kept) MAAADAEAVPARGEPQQDCCVKTELLGEETPMAADEGSAEKQAGEAHMAADGETNGSCENSDASSHANAAKHTQDSARVNPQDGTNTLTRIAENGVSERDSEAAKQNHVTADDFVQTSVIGSNGYILNKPALQAQPLRTTSTLASSLPGHAAKTLPGGAGKGRTPSAFPQTPAAPPATLGEGSADTEDRKLPAPGADVRVHRARKTMPKSVVGLHAASKDPREVREARDHKEPKEEINKNISDFGRQQLLPPFPSLHQSLPQNQCYMATTKSQTACLPFVLAAAVSRKKKRRMGTYSLVPKKKTKVLKQRTVIEMFKSITHSTVGSKGEKDLGASSLHVNGESLEMDSDEDDSEELEEDDGHGAEQAAAFPTEDSRTSKESMSEADRAQKMDGESEEEQESVDTGEEEEGGDESDLSSESSIKKKFLKRKGKTDSPWIKPARKRRRRSRKKPSGALGSESYKSSAGSAEQTAPGDSTGYMEVSLDSLDLRVKGILSSQAEGLANGPDVLETDGLQEVPLCSCRMETPKSREITTLANNQCMATESVDHELGRCTNSVVKYELMRPSNKAPLLVLCEDHRGRMVKHQCCPGCGYFCTAGNFMECQPESSISHRFHKDCASRVNNASYCPHCGEESSKAKEVTIAKADTTSTVTPVPGQEKGSALEGRADTTTGSAAGPPLSEDDKLQGAASHVPEGFDPTGPAGLGRPTPGLSQGPGKETLESALIALDSEKPKKLRFHPKQLYFSARQGELQKVLLMLVDGIDPNFKMEHQNKRSPLHAAAEAGHVDICHMLVQAGANIDTCSEDQRTPLMEAAENNHLEAVKYLIKAGALVDPKDAEGSTCLHLAAKKGHYEVVQYLLSNGQMDVNCQDDGGWTPMIWATEYKHVDLVKLLLSKGSDINIRDNEENICLHWAAFSGCVDIAEILLAAKCDLHAVNIHGDSPLHIAARENRYDCVVLFLSRDSDVTLKNKEGETPLQCASLNSQVWSALQMSKALQDSAPDRPSPVERIVSRDIARGYERIPIPCVNAVDSEPCPSNYKYVSQNCVTSPMNIDRNITHLQYCVCIDDCSSSNCMCGQLSMRCWYDKDGRLLPEFNMAEPPLIFECNHACSCWRNCRNRVVQNGLRARLQLYRTRDMGWGVRSLQDIPPGTFVCEYVGELISDSEADVREEDSYLFDLDNKDGEVYCIDARFYGNVSRFINHHCEPNLVPVRVFMAHQDLRFPRIAFFSTRLIEAGEQLGFDYGERFWDIKGKLFSCRCGSPKCRHSSAALAQRQASAAQEAQEDGLPDTSSAAAADPL		had little effect
GLP K209R: HA–GLP K209R mutant (protein, left off: HA, end not stated, kept) MAAADAEAVPARGEPQQDCCVKTELLGEETPMAADEGSAEKQAGEAHMAADGETNGSCENSDASSHANAAKHTQDSARVNPQDGTNTLTRIAENGVSERDSEAAKQNHVTADDFVQTSVIGSNGYILNKPALQAQPLRTTSTLASSLPGHAAKTLPGGAGKGRTPSAFPQTPAAPPATLGEGSADTEDRKLPAPGADVKVHRARKTMPRSVVGLHAASKDPREVREARDHKEPKEEINKNISDFGRQQLLPPFPSLHQSLPQNQCYMATTKSQTACLPFVLAAAVSRKKKRRMGTYSLVPKKKTKVLKQRTVIEMFKSITHSTVGSKGEKDLGASSLHVNGESLEMDSDEDDSEELEEDDGHGAEQAAAFPTEDSRTSKESMSEADRAQKMDGESEEEQESVDTGEEEEGGDESDLSSESSIKKKFLKRKGKTDSPWIKPARKRRRRSRKKPSGALGSESYKSSAGSAEQTAPGDSTGYMEVSLDSLDLRVKGILSSQAEGLANGPDVLETDGLQEVPLCSCRMETPKSREITTLANNQCMATESVDHELGRCTNSVVKYELMRPSNKAPLLVLCEDHRGRMVKHQCCPGCGYFCTAGNFMECQPESSISHRFHKDCASRVNNASYCPHCGEESSKAKEVTIAKADTTSTVTPVPGQEKGSALEGRADTTTGSAAGPPLSEDDKLQGAASHVPEGFDPTGPAGLGRPTPGLSQGPGKETLESALIALDSEKPKKLRFHPKQLYFSARQGELQKVLLMLVDGIDPNFKMEHQNKRSPLHAAAEAGHVDICHMLVQAGANIDTCSEDQRTPLMEAAENNHLEAVKYLIKAGALVDPKDAEGSTCLHLAAKKGHYEVVQYLLSNGQMDVNCQDDGGWTPMIWATEYKHVDLVKLLLSKGSDINIRDNEENICLHWAAFSGCVDIAEILLAAKCDLHAVNIHGDSPLHIAARENRYDCVVLFLSRDSDVTLKNKEGETPLQCASLNSQVWSALQMSKALQDSAPDRPSPVERIVSRDIARGYERIPIPCVNAVDSEPCPSNYKYVSQNCVTSPMNIDRNITHLQYCVCIDDCSSSNCMCGQLSMRCWYDKDGRLLPEFNMAEPPLIFECNHACSCWRNCRNRVVQNGLRARLQLYRTRDMGWGVRSLQDIPPGTFVCEYVGELISDSEADVREEDSYLFDLDNKDGEVYCIDARFYGNVSRFINHHCEPNLVPVRVFMAHQDLRFPRIAFFSTRLIEAGEQLGFDYGERFWDIKGKLFSCRCGSPKCRHSSAALAQRQASAAQEAQEDGLPDTSSAAAADPL		had little effect
GLP K205R: HA–GLP K205R mutant (protein, left off: HA, end not stated, kept) MAAADAEAVPARGEPQQDCCVKTELLGEETPMAADEGSAEKQAGEAHMAADGETNGSCENSDASSHANAAKHTQDSARVNPQDGTNTLTRIAENGVSERDSEAAKQNHVTADDFVQTSVIGSNGYILNKPALQAQPLRTTSTLASSLPGHAAKTLPGGAGKGRTPSAFPQTPAAPPATLGEGSADTEDRKLPAPGADVKVHRARRTMPKSVVGLHAASKDPREVREARDHKEPKEEINKNISDFGRQQLLPPFPSLHQSLPQNQCYMATTKSQTACLPFVLAAAVSRKKKRRMGTYSLVPKKKTKVLKQRTVIEMFKSITHSTVGSKGEKDLGASSLHVNGESLEMDSDEDDSEELEEDDGHGAEQAAAFPTEDSRTSKESMSEADRAQKMDGESEEEQESVDTGEEEEGGDESDLSSESSIKKKFLKRKGKTDSPWIKPARKRRRRSRKKPSGALGSESYKSSAGSAEQTAPGDSTGYMEVSLDSLDLRVKGILSSQAEGLANGPDVLETDGLQEVPLCSCRMETPKSREITTLANNQCMATESVDHELGRCTNSVVKYELMRPSNKAPLLVLCEDHRGRMVKHQCCPGCGYFCTAGNFMECQPESSISHRFHKDCASRVNNASYCPHCGEESSKAKEVTIAKADTTSTVTPVPGQEKGSALEGRADTTTGSAAGPPLSEDDKLQGAASHVPEGFDPTGPAGLGRPTPGLSQGPGKETLESALIALDSEKPKKLRFHPKQLYFSARQGELQKVLLMLVDGIDPNFKMEHQNKRSPLHAAAEAGHVDICHMLVQAGANIDTCSEDQRTPLMEAAENNHLEAVKYLIKAGALVDPKDAEGSTCLHLAAKKGHYEVVQYLLSNGQMDVNCQDDGGWTPMIWATEYKHVDLVKLLLSKGSDINIRDNEENICLHWAAFSGCVDIAEILLAAKCDLHAVNIHGDSPLHIAARENRYDCVVLFLSRDSDVTLKNKEGETPLQCASLNSQVWSALQMSKALQDSAPDRPSPVERIVSRDIARGYERIPIPCVNAVDSEPCPSNYKYVSQNCVTSPMNIDRNITHLQYCVCIDDCSSSNCMCGQLSMRCWYDKDGRLLPEFNMAEPPLIFECNHACSCWRNCRNRVVQNGLRARLQLYRTRDMGWGVRSLQDIPPGTFVCEYVGELISDSEADVREEDSYLFDLDNKDGEVYCIDARFYGNVSRFINHHCEPNLVPVRVFMAHQDLRFPRIAFFSTRLIEAGEQLGFDYGERFWDIKGKLFSCRCGSPKCRHSSAALAQRQASAAQEAQEDGLPDTSSAAAADPL		impairs GLP–MPP8 interaction in cells
